High-throughput results (PubChem)
Kir21 inh = inhibitors of mouse Kir2.1 inward-rectifier potassium channel. Inward rectifier potassium channel 2 (Mus musculus), P35561. HEK293-Kir2.1, FluxOR thallium flux fluorescence; hits give low values. B-score at 10 µM. 310,000 compounds, 0.85% hits. AID 1672, 2009;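 active = fluorescence ratio B-score at or below minus 3 SD of library scores, with starting-brightness B-score within 2 SD, cut at about -4.2 in these data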;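 note: channel flux triggered by added potassium and thallium sulfate stimulus; B-score of peak minus minimum fluorescence over baseline after thallium stimulus; more negative B-score means stronger Kir2.1 block with less thallium influx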
Target sequence (P35561 whole entry, looked up): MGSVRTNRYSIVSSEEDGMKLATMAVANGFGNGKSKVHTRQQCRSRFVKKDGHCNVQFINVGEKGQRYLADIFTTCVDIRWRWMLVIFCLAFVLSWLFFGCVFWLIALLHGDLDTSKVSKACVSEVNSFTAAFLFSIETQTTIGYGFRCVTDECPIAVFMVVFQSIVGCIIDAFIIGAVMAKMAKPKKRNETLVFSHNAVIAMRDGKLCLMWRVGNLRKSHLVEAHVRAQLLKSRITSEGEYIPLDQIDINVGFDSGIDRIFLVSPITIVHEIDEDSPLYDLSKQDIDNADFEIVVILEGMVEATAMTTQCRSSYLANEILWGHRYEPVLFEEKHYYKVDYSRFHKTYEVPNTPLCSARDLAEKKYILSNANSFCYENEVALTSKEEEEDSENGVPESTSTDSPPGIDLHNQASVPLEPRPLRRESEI
hERG rescue = hERG rescue from dofetilide block, primary screen, cell-based, CHO-hERG, FluxOR thallium flux, dofetilide IC70 | Voltage-gated inwardly rectifying potassium channel KCNH2 (Homo sapiens), Q12809 | dofetilide IC70 present | activation (rescue from dofetilide block), less the hit threshold, % at 10 µM | 310,000 compounds, 0.51% hits;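 active = activation above the mean of controls blocked by dofetilide plus 5 SD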;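 note: thallium influx through hERG after potassium depolarization seen as dye fluorescence rise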
KCNK9 block = KCNK9 potassium channel inhibitors, primary screen, HEK293 cells, thallium flux; Potassium channel subfamily K member 9 (Homo sapiens), Q9NPC2; FluxOR thallium flux fluorescence; hits give low values; B-score at 10 µM; 310,000 compounds, 1.2% hits; AID 488922, 2010;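 active = ratio B-score over 3 SD below the library mean, with starting fluorescence within 5 SD of its mean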;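 note: negative B-score means less thallium flux so channel inhibition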
KCNQ1 act = potentiators or activators of KCNQ1 channel, primary screen, cell-based, thallium flux, high-throughput. B-score at 10 µM. CHO-K1 KCNQ1, thallium flux FluxOR fluorescence; hits give high values. 310,000 compounds, 0.35% hits. Potassium voltage-gated channel subfamily KQT member 1 (Homo sapiens), P51787. AID 2648, 2010;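 active = fluorescence ratio B-score, a plate-corrected score, at least three library SD, with initial intensity B-score within 5 SD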
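System: CHO-K1 cells stably expressing KCNQ1 / Medium: assay buffer for compound exposure, DMSO matched across wells / Reagent: thallium- and potassium-containing depolarizing buffer / Compound: one concentration, matched DMSO / Incubation: 20 min compound pretreatment at room temperature / Measured by: kinetic FluxOR fluorescence, 10 s baseline plus 110 s post-stimulus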
KCNQ1 inh = inhibitors of human KCNQ1 channel, primary screen, cell-based, thallium flux, high-throughput; CHO-K1 KCNQ1, FluxOR thallium flux fluorescence; hits give high values; B-score at 10 µM; 310,000 compounds, 1.3% hits;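 active = compounds whose thallium flux B-score, printed positive for inhibition, exceeds three library SD while starting fluorescence stays within three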;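 note: channel opened by potassium depolarization with thallium stimulus after 20 min compound exposure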
KCNK3 inh = human KCNK3 channel inhibitors, primary screen, CHO cells, FluxOR thallium flux, B-score. 340,000 compounds, 0.84% hits. FluxOR fluorescence; hits give low values. B-score at 10 µM. Potassium channel subfamily K member 3 (Homo sapiens), O14649;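 active = B-score under library mean minus 4 SD, starting fluorescence ratio at most library mean plus 5 SD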;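 note: more negative B-score means stronger inhibition of thallium flux through KCNK3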
KCNK9 inh conf = KCNK9 potassium channel inhibitors, confirmation, HEK293 cells, thallium flux, duplicate; shares compounds with KCNK9 block; FluxOR thallium flux fluorescence; inhibition, % at 10 µM; 4,900 compounds, 43% hits; AID 492992, 2010;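 active = thallium signal inhibited by more than 5 SD of the compound-free buffer control wells, on both duplicate plates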;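 note: 0% = assay buffer control wells without compound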
Kir2-1 spec = mouse Kir2.1 channel inhibition, confirmation, selectivity assay for KCNK9 modulator project, cell-based, HEK293, thallium flux | shares compounds with KCNK9 block | Kir2.1 cells, FluxOR thallium flux fluorescence | inhibition, % at 10 µM | 4,900 compounds, 4% hits | AID 492993, 2010;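 active = thallium signal drop more than 5 SD beyond the mean of the no-compound control wells, seen in both duplicate plates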;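 note: signal is fluorescence rise after thallium addition divided by baseline fluorescence; plate controls were assay buffer only for no effect and full block by chlorpromazine control for full effect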
HEK293 Tl ctr = thallium flux in non-induced HEK293 cells, confirmation, counter-screen for KCNK9 inhibitor project, cell-based, second counter screen, non-induced KCNK9-HEK293; shares compounds with KCNK9 block; FluxOR thallium flux; inhibition, % at 10 µM; 4,900 compounds, 40% hits; AID 492997, 2010;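 active = thallium signal drop beyond 5 SD of the untreated control mean, on both duplicate plates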;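 note: plate controls were buffer only IC0 wells for no effect and SID17386958 at its maximal inhibitory level for full effect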
The depositor's hits bear a star; i = inactive; · = no result given; ! = not confirmed by another sample. The list is not random: actives were taken first. Their share in the collection is about 3.8%.

SMILES | Kir21 inh | hERG rescue | KCNK9 block | KCNQ1 act | KCNQ1 inh | KCNK3 inh | KCNK9 inh conf | Kir2-1 spec | HEK293 Tl ctr
Cc1ccc(C(=O)c2c(NC(=O)c3ccccc3C)sc(C)c2C)cc1 | -0.29 | -10 | i | i | i | i | i | i | i
CCNc1ncnc2[nH]ncc12 | · | · | · | · | · | i | · | · | ·
O=[N+]([O-])c1ccc(COc2cccc(CNc3ccc(F)cc3)c2)cc1 | -0.03 | -2 | -8.3* | i | 6* | i | 41%* | i | i
CC(OC(=O)CCNS(=O)(=O)c1ccccc1)C(=O)Nc1ccc(S(=O)(=O)N2CCCCC2)cc1 (configuration not stated) | · | · | · | · | · | i | · | · | ·
NS(=O)(=O)c1ccc(NCc2cc(Cl)ccc2OCc2ccccc2F)cc1 | -0.57 | -8 | -15* | i | i | i | 50%* | i | 41%*
COc1cc(CN2CCCC(N3CCN(c4ccccc4C)CC3)C2)cc(Cl)c1O (configuration not stated) | 1.3 | -7 | i | i | i | i | i | i | i
Cc1ccc(NC(=O)C(=O)NCC2CCCN2S(=O)(=O)c2cccs2)c(C)c1 (configuration not stated) | -0.68 | -14 | i | i | i | i | · | · | ·
Cn1c(-c2ccc(Br)o2)nc2ccccc21 | -0.01 | -7 | i | i | i | i | · | · | ·
O=C(CCc1ccccc1)NNC(=O)c1ccncc1 | · | · | · | · | · | i | · | · | ·
Cc1ccc(SCCN2CCN(CC(C)C)CCC2=O)cc1 | 0.04 | -8 | i | i | i | i | i | i | i
O=C(Nc1nc(-c2ccccc2)nc2ccccc12)c1ccc(F)cc1 | 1.3 | -12 | -8.4* | i | i | i | 30%* | i | i
CCOc1ccccc1OCCOc1ccccc1CC | -1.9 | -8 | i | i | i | i | i | i | i
COc1ccc(/C=C/C(=O)N2CCCc3ccccc32)c(OC)c1 | 2.1 | -11 | i | i | i | i | · | · | ·
CSCCC(NS(=O)(=O)c1ccc(C)cc1)C(=O)Nc1ccc(C)cn1 (configuration not stated) | 1.3 | -6 | i | i | i | i | · | · | ·
CN(Cc1ccc(F)cc1)C(=O)c1cccc(S(=O)(=O)N2CCN(Cc3ccccc3)CC2)c1 | -0.01 | -10 | i | i | i | i | · | · | ·
C=C(C)C1CCC(C)=C1COC(=O)Nc1ccccc1 (configuration not stated) | -0.46 | -7 | i | i | i | i | i | i | i
O=C(Nc1nccs1)c1c(O)c2c([nH]c1=O)CCCC2 | 2 | -4 | i | i | i | i | · | · | ·
O=C(COC(=O)c1c2c(nc3ccccc13)CCN(Cc1ccccc1)C2)Nc1c(F)cccc1F | -0.21 | -7 | -8.3* | i | i | i | i | i | i
O=S(=O)(c1ccc(Cl)s1)N1CCN(Cc2ccccc2)CC1 | -0.01 | -7 | i | i | i | i | i | i | i
CC(C)Oc1ccc(C(=O)NN2C(=O)NC3(CCCCC3)C2=O)cc1 | · | · | · | · | · | i | · | · | ·
CCc1ccc(OCCNC(=O)c2ccccc2SCc2ccccc2)cc1 | 1.3 | -7 | i | i | 7* | i | i | i | 37%*
Cc1ccccc1C(=O)N1CCC(C(=O)Nc2cc(C(F)(F)F)ccc2N2CCCC2)CC1 | -0.03 | -14 | i | i | i | i | · | · | ·
Cc1ccc(SCc2ccc(C(=O)N3CCCC3)cc2)cc1 | -1.7 | 5.7* | i | i | i | i | i | i | i
O=C(Nc1ccc2c(c1)OCO2)NC1CCN(Cc2ccccc2)CC1 | -1.3 | -4 | i | i | i | i | · | · | ·
O=C(/C=C/c1ccccc1)NCCSc1ccc(Cl)cc1 | 0.12 | -6 | i | i | i | i | i | i | i
SMILES | Kir21 inh | hERG rescue | KCNK9 block | KCNQ1 act | KCNQ1 inh | KCNK3 inh | KCNK9 inh conf | Kir2-1 spec | HEK293 Tl ctr
CCc1nnc(NS(=O)(=O)c2ccc(NC(=O)c3ccc(Cl)cc3)cc2)s1 | 1 | -10 | i | i | i | i | · | · | ·
O=C1OC(c2ccccc2)=C/C1=C/N1CCCCC1 | -0.23 | -7 | i | i | i | i | · | · | ·
CCOc1ccccc1NS(=O)(=O)c1ccc2c(c1)N(C)CCO2 | -3.4 | -8 | i | i | i | i | · | · | ·
COc1cc(/C=C/C(=O)OCC(=O)N2CCCC2)cc(OC)c1OC | · | · | · | · | · | i | · | · | ·
C=CCN(c1ccccc1)S(=O)(=O)c1cccc(C(=O)Nc2ccc(N3CCOCC3)cc2)c1 | · | · | · | · | · | i | · | · | ·
COc1cccc(/C=C2\CC(C)Cc3c2nc2ccccc2c3C(=O)O)c1OC (configuration not stated) | 0.2 | -5 | i | i | i | i | · | · | ·
COc1cccc(C(=O)C2CCCN(C/C=C/c3ccccc3OC)C2)c1 (configuration not stated) | 0.02 | -33 | i | i | i | i | i | i | i
CCn1c(SCC#N)nc2c(c1=O)C1(CCCC1)Cc1ccccc1-2 | -3 | -7 | -12* | i | i | i | 47%* | i | i
Cc1ccccc1OCc1n(CC(=O)OC2CC(C)CCC2C(C)C)c2ccccc2[n+]1C (configuration not stated) | -15* | -30 | -17* | i | 8*! | -13* | 70%* | 78%*! | i
